We go through 4 compounds from ChEMBL document CHEMBL1131093, “ATP-Citrate lyase as a target for hypolipidemic intervention. 2. Synthesis and evaluation of (3R,5S)-omega-substituted-3-carboxy-3, 5-dihydroxyalkanoic acids and their gamma-lactone prodrugs as inhibitors of the enzyme in vitro and in vivo” (J Med Chem, 1998).

Several values for one entry are separate records, joined by “and”; a condition that tells them apart may be missing. Identical values can stand only once.

For assay [1], the system named is HepG2. Description: Inhibition of cholesterol synthesis in HepG2 cells was measured at 15 uM concentration. The class given is functional, Homo sapiens. On the set-up: scale not given: the % may be the effect or the level left. In outline:
(§1)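 Compounds were applied to HepG2 cells as their γ-lactone prodrugs. De novo cholesterol synthesis, fatty acid synthesis and cellular ATP levels were each expressed as % of control. Significance was marked at p < 0.001.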

Assay [2] deals with HepG2. Description: Inhibition of cholesterol synthesis in HepG2 cells was measured at 30 uM concentration. Type of assay: functional, Homo sapiens. On the set-up: scale not given: the % may be the effect or the level left. The essentials:
as §1

Assay [3] relates to HepG2. Description: (§2) Inhibition of fatty acid synthesis in HepG2 cells was measured at 15 uM concentration. The class given is functional, Homo sapiens. On the set-up: scale not given: the % may be the effect or the level left. In outline:
as §1

Assay [4] deals with HepG2. The description is as §2. Type of assay: functional, Homo sapiens. The arrangement: scale not given: the % may be the effect or the level left. In outline:
as §1
This is another data set of the same source.

Assay [5] deals with HepG2. Description: Inhibition of fatty acid synthesis in HepG2 cells was measured at 5 uM concentration. On the set-up: scale not given: the % may be the effect or the level left. Type of assay: functional, Homo sapiens. In outline: as §1
The test system of assay [6] is HepG2. Nature of the assay: Inhibition of cholesterol synthesis in HepG2 cells was measured at 5 uM concentration. On the set-up: scale not given: the % may be the effect or the level left. Type of assay: functional, Homo sapiens. The essentials:
as §1

The subject of assay [7] is HepG2. Description: Inhibition of fatty acid synthesis in HepG2 cells was measured at 30 uM concentration. The class given is functional, Homo sapiens. The arrangement: scale not given: the % may be the effect or the level left. In outline: as §1
In assay [8] the test system is HepG2. Nature of the assay: Inhibition of ATP levels in HepG2 cells was measured at 30 uM concentration. The class given is functional, Homo sapiens. The arrangement: scale not given: the % may be the effect or the level left. In outline: as §1
The test system of assay [9] is HepG2. Nature of the assay: Inhibition of ATP levels in HepG2 cells was measured at 15 uM concentration. The class given is functional, Homo sapiens. The arrangement: scale not given: the % may be the effect or the level left. In outline:
as §1

Assay [10] has as its system HepG2. Nature of the assay: Inhibition of cholesterol synthesis in HepG2 cells was measured at 100 uM concentration. On the set-up: scale not given: the % may be the effect or the level left. Type of assay: functional, Homo sapiens. The essentials: as §1
Assay [11] deals with HepG2. Nature of the assay: Inhibition of ATP levels in HepG2 cells was measured at 100 uM concentration. On the set-up: scale not given: the % may be the effect or the level left. The class given is functional, Homo sapiens. In outline:
as §1

Assay [12] deals with T1, ATP-citrate synthase (Homo sapiens, UniProt P53396).
T1 sequence (P53396 whole entry): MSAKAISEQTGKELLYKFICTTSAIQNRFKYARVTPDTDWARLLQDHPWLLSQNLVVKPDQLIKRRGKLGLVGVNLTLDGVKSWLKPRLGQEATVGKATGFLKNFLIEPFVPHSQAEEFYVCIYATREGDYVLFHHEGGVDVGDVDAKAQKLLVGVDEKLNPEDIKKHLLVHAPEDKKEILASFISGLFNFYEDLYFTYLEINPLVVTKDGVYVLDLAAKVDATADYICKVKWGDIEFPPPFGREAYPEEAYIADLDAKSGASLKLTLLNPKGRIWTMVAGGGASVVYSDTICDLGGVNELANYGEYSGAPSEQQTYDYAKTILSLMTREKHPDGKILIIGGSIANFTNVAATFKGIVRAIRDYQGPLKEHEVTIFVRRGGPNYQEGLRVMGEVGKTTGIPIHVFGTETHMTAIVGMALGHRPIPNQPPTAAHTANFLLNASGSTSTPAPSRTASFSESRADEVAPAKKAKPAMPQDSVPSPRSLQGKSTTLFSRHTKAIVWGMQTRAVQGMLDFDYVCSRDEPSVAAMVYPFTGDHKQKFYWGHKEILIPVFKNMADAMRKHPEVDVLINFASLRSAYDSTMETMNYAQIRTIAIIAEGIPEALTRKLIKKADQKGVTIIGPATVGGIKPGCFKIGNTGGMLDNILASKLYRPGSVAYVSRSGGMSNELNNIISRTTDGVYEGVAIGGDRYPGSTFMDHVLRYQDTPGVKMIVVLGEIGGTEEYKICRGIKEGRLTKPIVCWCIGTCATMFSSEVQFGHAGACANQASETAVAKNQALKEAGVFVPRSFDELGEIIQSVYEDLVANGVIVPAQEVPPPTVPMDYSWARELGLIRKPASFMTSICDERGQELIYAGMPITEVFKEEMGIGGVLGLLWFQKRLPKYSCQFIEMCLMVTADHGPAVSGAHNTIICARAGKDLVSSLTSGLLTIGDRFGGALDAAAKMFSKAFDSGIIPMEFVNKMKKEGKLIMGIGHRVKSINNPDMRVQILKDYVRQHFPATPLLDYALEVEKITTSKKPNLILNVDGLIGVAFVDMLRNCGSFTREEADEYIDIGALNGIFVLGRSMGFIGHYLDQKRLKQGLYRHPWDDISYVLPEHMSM
Description: Inhibitory activity was tested against human recombinant ATP-Citrate Lyase (ACL) enzyme. The essentials: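 Recombinant human ACL enzyme. Compounds purified as γ-lactones were hydrolysed back to the open hydroxy diacid with excess aqueous NaOH before being added to the assay buffer mix. Potency is reported as the reversible Ki for enzyme inhibition.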

Assay [13] has as its target T2, ATP-citrate synthase (Rattus norvegicus, UniProt P16638).
T2 sequence (P16638 whole entry): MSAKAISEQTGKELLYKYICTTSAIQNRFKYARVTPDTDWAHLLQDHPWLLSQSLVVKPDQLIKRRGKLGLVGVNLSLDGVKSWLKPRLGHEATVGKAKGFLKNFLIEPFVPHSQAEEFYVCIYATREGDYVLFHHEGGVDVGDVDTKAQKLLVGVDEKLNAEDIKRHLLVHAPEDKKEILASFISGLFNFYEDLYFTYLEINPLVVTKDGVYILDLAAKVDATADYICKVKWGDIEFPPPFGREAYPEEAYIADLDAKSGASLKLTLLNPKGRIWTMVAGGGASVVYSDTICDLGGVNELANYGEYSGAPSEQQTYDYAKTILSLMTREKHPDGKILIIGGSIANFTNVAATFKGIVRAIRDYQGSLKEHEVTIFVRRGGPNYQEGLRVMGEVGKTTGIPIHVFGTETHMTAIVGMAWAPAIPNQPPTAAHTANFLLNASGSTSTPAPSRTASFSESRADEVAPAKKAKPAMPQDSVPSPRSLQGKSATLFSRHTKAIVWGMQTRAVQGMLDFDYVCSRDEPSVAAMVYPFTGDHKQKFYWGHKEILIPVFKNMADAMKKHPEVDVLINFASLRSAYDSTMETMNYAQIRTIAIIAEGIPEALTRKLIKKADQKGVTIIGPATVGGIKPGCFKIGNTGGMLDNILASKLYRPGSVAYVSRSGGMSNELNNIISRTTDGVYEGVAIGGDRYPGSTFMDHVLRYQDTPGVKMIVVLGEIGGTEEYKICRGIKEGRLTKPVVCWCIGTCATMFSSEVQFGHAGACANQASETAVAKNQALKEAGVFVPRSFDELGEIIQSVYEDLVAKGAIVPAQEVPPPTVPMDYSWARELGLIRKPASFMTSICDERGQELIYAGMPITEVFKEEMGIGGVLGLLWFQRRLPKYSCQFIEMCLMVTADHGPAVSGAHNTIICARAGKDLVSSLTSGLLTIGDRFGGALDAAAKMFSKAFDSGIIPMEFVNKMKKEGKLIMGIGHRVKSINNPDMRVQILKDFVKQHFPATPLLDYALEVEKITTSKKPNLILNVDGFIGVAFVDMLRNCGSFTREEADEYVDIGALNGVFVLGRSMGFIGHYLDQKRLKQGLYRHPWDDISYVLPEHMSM
Description: Inhibitory activity was tested against rat ATP-Citrate Lyase (ACL) enzyme.

In assay [14] the test system is HepG2. Description: Inhibition of cholesterol synthesis in HepG2 cells was measured at 1000 uM concentration. The class given is functional, Homo sapiens. On the set-up: scale not given: the % may be the effect or the level left. In outline: as §1
The test system of assay [15] is HepG2. Description: Inhibition of ATP levels in HepG2 cells was measured at 300 uM concentration. The arrangement: scale not given: the % may be the effect or the level left. Type of assay: functional, Homo sapiens. The essentials:
as §1

Assay [16] deals with HepG2. Nature of the assay: Inhibition of fatty acid synthesis in HepG2 cells was measured at 1000 uM concentration. Type of assay: functional, Homo sapiens. On the set-up: scale not given: the % may be the effect or the level left. The essentials:
as §1

In assay [17] the test system is HepG2. Description: Inhibition of fatty acid synthesis in HepG2 cells was measured at 300 uM concentration. Type of assay: functional, Homo sapiens. The arrangement: scale not given: the % may be the effect or the level left. The essentials: as §1
Assay [18] relates to HepG2. Nature of the assay: Inhibition of ATP levels in HepG2 cells was measured at 1000 uM concentration. The arrangement: scale not given: the % may be the effect or the level left. The class given is functional, Homo sapiens. In outline: as §1
For assay [19], the system named is HepG2. Description: Inhibition of cholesterol synthesis in HepG2 cells was measured at 300 uM concentration. The class given is functional, Homo sapiens. The arrangement: scale not given: the % may be the effect or the level left. The essentials: as §1
The subject of assay [20] is HepG2. Description: Inhibition of fatty acid synthesis in HepG2 cells was measured at 100 uM concentration. The arrangement: scale not given: the % may be the effect or the level left.
Assay [21] relates to HepG2. Description: Inhibition of cholesterol synthesis in HepG2 cells was measured at 100 uM concentration. On the set-up: scale not given: the % may be the effect or the level left.
Assay [22] concerns HepG2. Description: Inhibition of ATP levels in HepG2 cells was measured at 5 uM concentration. Type of assay: functional, Homo sapiens. The arrangement: scale not given: the % may be the effect or the level left. In outline: as §1

Turning to `O=C(O)C[C@@]1(O)C[C@@H](CCCCCCc2ccc(Cl)cc2Cl)OC1=O` (stereo in doubt; (+)-77), the Control in the assay on HepG2 [1] is 52% and 41%; in the assay with HepG2 [2], 11%; in the assay with HepG2 [3] it was 69%; in the assay on HepG2 [4], 81%; in the assay on HepG2 [5], 113%; in the assay with HepG2 [6], 95%. Besides, the Control was found to be 25% with HepG2 [7], 99% in the assay on HepG2 [8] and 100% in the assay with HepG2 [9].
For `O=C(O)C[C@@](O)(C[C@H](O)CCCCCCc1ccc(Cl)cc1Cl)C(=O)O` (stereo in doubt; 45), the Control with HepG2 [10] is given as 84%; in the assay with HepG2 [11], 104%. The Ki at ATP-citrate synthase [12] and on ATP-citrate synthase [13] was 1 µM throughout.
For the compound `O=C(O)C[C@@](O)(C(=O)O)[C@H](O)C(=O)O`, the Control in the assay on HepG2 [14] came out at 15%; in the assay on HepG2 [15] it was 103%; in the assay on HepG2 [16], 57%; in the assay on HepG2 [17] it was 79%; in the assay on HepG2 [18], 104%; with HepG2 [19] it was 40%. The Control was determined as 87% with HepG2 [20] and 110% with HepG2 [21].
In the case of `O=C(O)C[C@@]1(O)C[C@@H](CCCCCCc2ccc(Cl)cc2Cl)OC1=O` (stereo in doubt; (-)-77), the Control in the assay on HepG2 [1] was 37% and 33%; with HepG2 [2], 9%; in the assay with HepG2 [22], 101%; with HepG2 [3], 82%; in the assay on HepG2 [4] it was 90%; with HepG2 [5], 123%. For the same compound, the Control in the assay on HepG2 [6] is 105%; in the assay on HepG2 [7] it was 39%; in the assay on HepG2 [8] it was 98%; with HepG2 [9], 99% and 98%.
